The record followed here is ChEMBL document CHEMBL1129728, “Structure-based design and synthesis of substituted 2-butanols as nonpeptidic inhibitors of HIV protease: secondary amide series” (J Med Chem, 1996).

The structures appear in SMILES notation.

In test [1] the target is T1, Human immunodeficiency virus type 1 protease (Human immunodeficiency virus 1, UniProt Q72874). Kind of test: (§1) Inhibitory activity against HIV PR in HIV-1 infected CEM-SS cell lines. Type of test: cell-based.
In test [2] the target is Human immunodeficiency virus type 1 protease (Human immunodeficiency virus 1) (UniProt Q72874). The test is described as §1. Type of test: cell-based. As to conditions: concentration not given here. The gist of the method:
(§2)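 Antiviral activity in HIV-1-infected CEM cells, read out by a cell viability assay run to a previously described method. Compounds were tested across a dose range, and the antiviral IC50 was taken from the dose-response curve.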

The target of test [3] is T1, Human immunodeficiency virus type 1 protease. The test is described as §1. Type of test: cell-based. Put shortly: as §2
The source holds these as a separate data set.

Test [4] addresses Human immunodeficiency virus type 1 protease (Human immunodeficiency virus 1) (UniProt Q72874). In words: Inhibitory activity against HIV-1 PR in HIV-1 infected CEM-SS cell lines; activity @ 10 uM.
Test [5] has the same target. Kind of test: Inhibitory activity against HIV PR in HIV-1 infected CEM-SS cell lines; activity @ 200 uM.
Test [6] has the same target. Kind of test: Inhibitory activity against HIV-1 PR in HIV-1 infected CEM-SS cell lines; activity @ 10 uM. It counts as cell-based.

The term Ki denotes the dissociation constant of the complex between target and ligand, obtained from inhibition or displacement. Lower therefore signals higher affinity. In the case of `CC(C)(C)NC(=O)c1ccccc1CC(O)CSc1ccccc1C(=O)NC(C)(C)C` (stereo not drawn), in test [1], the Ki was found to be 83 µM.
For orientation: inhibition means the drop in the measured response relative to a control, in per cent. Lower therefore signals little suppression. In turn, `CC(C)(C)NC(=O)c1ccccc1CCC(O)CN1CCCCC1C(=O)NC(C)(C)C` (stereo in doubt; 11) returned an inhibition in test [2] of 20%.
Molecule `CC(C)(C)NC(=O)c1c(CC[C@@H](O)Cc2ccc3ccccc3c2C(=O)NC(C)(C)C)ccc2ccccc12` yielded a Ki in test [1] of 25 µM.
Usually IC50 stands for the point on the concentration scale where inhibition reaches its midpoint. For the molecule `CC(C)(C)NC(=O)c1ccccc1C#CC(O)Cc1ccccc1C(=O)NC(C)(C)C` (stereo not drawn), the IC50 in test [3] came to 200 µM.
In test [1], `CC(C)(C)NC(=O)c1ccccc1CCC(O)Cc1ccc2ccccc2c1C(=O)NC(C)(C)C` (stereo not drawn) displayed a Ki of 2.2 µM. This counts as single-digit micromolar.
Turning to `CC(C)N1CCC(CC(O)CCc2ccccc2C(=O)NC(C)(C)C)=C(C(=O)NC(C)(C)C)C1` (stereo not drawn), in test [3], the IC50 was 70 µM.
Molecule `CC(C)(C)NC(=O)c1cc(C(C)(C)C)ccc1CCC(O)Cc1ccc2ccccc2c1C(=O)NC(C)(C)C` (stereo not drawn) came in with a Ki in test [1] of 1.2 µM.
Take `CC(C)(C)NC(=O)c1cc(C(C)(C)C)ccc1CCC(O)Cc1ccc(C(C)(C)C)cc1C(=O)NC(C)(C)C` (stereo not drawn): the IC50 in test [3] amounted to 7 µM.
In test [4], `CC(C)(C)NC(=O)c1ccccc1CC[C@@H](O)CN1CCC[C@H]1C(=O)NC(C)(C)C` came in with an inhibition of 10%.
As for `CC(C)(C)NC(=O)c1ccccc1CCC(O)Cc1ccccc1C(=O)NC(C)(C)C` (stereo not drawn), the Ki in test [1] came to 24 µM.
Molecule `CC(C)(C)NC(=O)c1ccccc1CC(O)CSc1ccccc1NC(=O)C(C)(C)C` (stereo not drawn) registered an IC50 in test [3] greater than 200 µM.
On to `CC(C)(C)NC(=O)c1c(CCC(O)Cc2ccc3ccccc3c2C(=O)NC(C)(C)C)ccc2ccccc12` (stereo not drawn), for which the affinity in test [1], expressed as Ki, was 1.4 µM.
The same measure, in the same setting: next, `CC(C)(C)NC(=O)c1c(CC[C@H](O)Cc2ccc3ccccc3c2C(=O)NC(C)(C)C)ccc2ccccc12`: 0.48 µM.
As to `CC(C)(C)NC(=O)c1ccccc1SCC(O)c1ccccc1C(=O)NC(C)(C)C` (stereo not drawn), the IC50 in test [3] is greater than 200 µM.
`CC(C)(C)NC(=O)c1ccccc1/C=C/C(O)Cc1ccccc1C(=O)NC(C)(C)C` (stereo not drawn) showed an inhibition in test [5] of 40%.
In the case of `CC(C)(C)NC(=O)c1ccccc1SCC(O)Cc1ccc2ccccc2c1C(=O)NC(C)(C)C` (stereo not drawn), it took 25 µM to reach half-maximal inhibition in test [3] (IC50).
As for `CC(C)(C)NC(=O)c1ccccc1CCC(O)CN1CCCCC1C(=O)NC(C)(C)C` (stereo in doubt; 12), the inhibition in test [2] amounted to 35%.
In the case of `CC(C)(C)NC(=O)c1ccccc1CC[C@H](O)CN1CCC[C@H]1C(=O)NC(C)(C)C`, the inhibition in test [6] came to 10%.
